Results taken from ChEMBL document CHEMBL1121867, “Inhibition of separated forms of cyclic nucleotide phosphodiesterase from pig coronary arteries by 1,3-disubstituted and 1,3,8-trisubstituted xanthines” (J Med Chem, 1981).

Tests used:
Sus scrofa [1] = species on record: Sus scrofa; assay: Inhibition of Peak II phosphodiesterase from pig coronary arteries at 100 uM
[2] = Inhibition of Peak I phosphodiesterase from pig coronary arteries; parameters: species or system Sus scrofa; conditions: read-out: I50
Method in brief: (§1)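 Separated peak I and peak II phosphodiesterase forms prepared from pig coronary arteries. Hydrolysis of 1 µM cyclic nucleotide substrate was measured at 30 °C for 30 min, with enzyme diluted to give 10-20% hydrolysis without inhibitor. Compounds were added from 30% Me2SO, giving 3% Me2SO final in all tubes, including controls and blanks. I50 was read from concentration-inhibition curves over 10^-7 to 10^-4 M, or to 10^-3 M if soluble.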

Sus scrofa [3] = species on record: Sus scrofa; assay: Inhibition of pig coronary artery phosphodiesterase peak I cGMP specific and calmodulin sensitive at 100 uM
[4] = Inhibition of pig coronary artery cAMP-specific phosphodiesterase; parameters: species or system Sus scrofa; conditions: read-out: I50
Method in brief: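 Separated peak I and peak II phosphodiesterase forms prepared from pig coronary arteries. Compounds were added from 30% Me2SO, giving 3% Me2SO final in all tubes, including controls and blanks. I50 was read from concentration-inhibition curves over 10^-7 to 10^-4 M, or to 10^-3 M if soluble.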

Sus scrofa [5] = species on record: Sus scrofa; assay: Inhibition of pig coronary artery phosphodiesterase peak I cGMP specific and calmodulin sensitive; conditions: concentration not given here; method in brief: as §1
Sus scrofa [6] = species on record: Sus scrofa; assay: Inhibition of pig coronary artery phosphodiesterase peak II cyclic AMP specific at 100 uM

| Compound | inhibition (Sus scrofa [1]) | IC50 [2] | other results |
| --- | --- | --- | --- |
| COC(=O)CCc1nc2c(=O)n(C)c(=O)n(CC(C)C)c2[nH]1 | 30% | 9.8 µM | – |
| CC(C)Cn1c(=O)n(C)c(=O)c2[nH]c(CCC(=O)O)nc21 | 12% | 45 µM | – |
| CC(C)=CCc1nc2c([nH]1)c(=O)n(C)c(=O)n2CC(C)C | 21% | 6.3 µM | – |
| CC(C)CCn1c(=O)c2[nH]cnc2n(CC(C)C)c1=O | – | 86 µM | IC50 [4]: 17 µM |
| Cn1c(=O)c2nc[nH]c2n(C)c1=O [THEOPHYLLINE] | – | 100 µM | – |
| CC(C)Cn1c(=O)n(C)c(=O)c2[nH]nnc21 | – | – | inhibition (Sus scrofa [3]): 35%; inhibition (Sus scrofa [6]): 1% |
| CC(C)Cn1c(=O)n(C)c(=O)c2[nH]c(CCl)nc21 | 28% | 8.9 µM | – |
| CC(C)Cn1c(=O)n(C)c(=O)c2[nH]c(CCCO)nc21 | 29% | 11 µM | – |
| CC(C)Cn1c(=O)n(C)c(=O)c2[nH]c(CO)nc21 | – | 9.4 µM | IC50 [4]: 283 µM |
| CC(C)Cn1c(=O)n(C)c(=O)c2[nH]c(N(C)C)nc21 | 33% | 1.6 µM | – |
| COCc1nc2c([nH]1)c(=O)n(C)c(=O)n2CC(C)C | – | 5.2 µM | IC50 [4]: 212 µM |

More lines, main results first:

| inhibition (Sus scrofa [1]) | IC50 [2] | Compound | other results |
| --- | --- | --- | --- |
| 39% | 1.2 µM | CNc1nc2c(=O)n(C)c(=O)n(CC(C)C)c2[nH]1 | – |
| 42% | – | C=C(C)Cn1c(=O)n(CCC(C)C)c(=O)c2nc[nH]c21 | inhibition (Sus scrofa [3]): 38% |
| 23% | – | Cn1c(=O)c2nc[nH]c2n(CCO)c1=O | inhibition (Sus scrofa [3]): 30% |
| 27% | – | CC(=O)OCCn1c(=O)n(C)c(=O)c2nc[nH]c21 | inhibition (Sus scrofa [3]): 43% |
| 40% | – | COC(=O)Cn1c(=O)c2nc[nH]c2n(CC(C)C)c1=O | inhibition (Sus scrofa [3]): 26% |
| – | 10 µM | C=C(C)Cn1c(=O)n(C)c(=O)c2nc[nH]c21 | IC50 [4]: 36 µM |
| 1.9% | – | CC(C)Cn1c(=O)n(CC(=O)O)c(=O)c2[nH]cnc21 | inhibition (Sus scrofa [5]): 2.4% |
| – | 25 µM | C=CCn1c(=O)n(C)c(=O)c2nc[nH]c21 | IC50 [4]: 52 µM |
